Data reported in ChEMBL document CHEMBL1154414, “In vitro and in vivo activities of T-705 against arenavirus and bunyavirus infections” (Antimicrob Agents Chemother, 2007).

Tests used:
[1] = tested on: Pichinde virus; test: Antiviral activity against Pichinde virus An 4763 infected Syrian golden hamster assessed as mean serum ALT levels at 40 mg/kg, po twice daily for 7 days administered 4 hrs before viral-challenge measured on day 7 of viral infection; format: functional
How it was run: (§1)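 Hamsters were challenged intraperitoneally (bilateral, 65 PFU) and given twice-daily oral gavage doses (0.4% CMC vehicle). Five per group were sacrificed on day 7 and serum was collected. Serum ALT activity was measured by kinetic assay. Three sham-infected animals set the baselines.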

[2] = tested on: Sandfly fever Naples virus; test: Antiviral activity against Sandfly fever Naples virus assessed as inhibition of virus-induced visual cytopathic effect after 3 to 5 days; format: functional, organism-based
How it was run: (§2)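 Virus in medium with 2% FBS was used at the CCID50 that gave maximal CPE. Half-log drug dilutions (DMSO stock, ≤1% DMSO at the top concentration) were added at infection. EC50 was derived by regression analysis.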

[3] = tested on: Pichinde virus; test: Antiviral activity against Pichinde virus An 4763 infected Syrian golden hamster assessed as animals with detectable virus level in liver at 50 mg/kg, po twice daily for 7 days administered 72 hrs post viral-challenge measured on day 7 of viral infection; format: functional
How it was run: (§3)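 Hamsters (groups of 15, placebo 25-30) were dosed orally by gavage twice daily (drug suspended in 0.4% CMC) after bilateral intraperitoneal challenge with 65 PFU. Five per group were killed on day 7. Liver homogenate or serum was serially diluted onto triplicate B-SC-1 wells, CPE was read at 6-8 days, and the 50% endpoint was taken. Range was 2.8-9.5 log10 CCID50/0.1 g or 0.1 ml, with undetectable assigned <2.8.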

[4] = tested on: Punta Toro virus; test: Antiviral activity against 50 PFU Punta Toro virus Adames infected C57BL/6 mouse assessed as mean day of death at 10 mg/kg, po twice daily for 5 days administered 24 hrs post viral challenge; format: functional
How it was run: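 Groups of 15 mice (25–30 placebo) were inoculated subcutaneously with PTV. Drug in 0.4% carboxymethylcellulose was given by oral gavage twice daily.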

[5] = tested on: Punta Toro virus; test: Antiviral activity against 50 PFU Punta Toro virus Adames infected C57BL/6 mouse assessed as animals with detectable virus level in serum at 10 mg/kg, po twice daily administered 24 hrs post viral challenge measured on day 3 of viral infection; format: functional
How it was run: (§4)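 T-705 was suspended in 0.4% carboxymethylcellulose and given by oral gavage twice daily. Mice were infected subcutaneously with PTV. Five mice per group (10 placebo) were sacrificed on day 3 or 4. Liver homogenate or serum was serially diluted onto triplicate LLC-MK2 monolayers, and CPE was read at 6–8 days. The detection limit was 2.8 log10 CCID50 per 0.1 g liver or 0.1 ml serum.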

[6] = tested on: Pichinde virus; test: Antiviral activity against Pichinde virus An 4763 infected Syrian golden hamster assessed as animals with detectable virus level in liver at 20 mg/kg, po twice daily for 7 days administered 72 hrs post viral-challenge measured on day 7 of viral infection; format: functional; how it was run: as §3
[7] = tested on: Punta Toro virus; test: Antiviral activity against Punta Toro virus Adames infected Syrian golden hamster assessed as animals with detectable virus level in liver at 30 mg/kg, […] measured on day 4 of viral infection; format: functional; settings: route oral
[8] = tested on: Punta Toro virus; test: Antiviral activity against Punta Toro virus Adames assessed as inhibition of virus-induced visual cytopathic effect after 3 to 5 days; format: functional, organism-based; how it was run: as §2
[9] = tested on: Punta Toro virus; test: Antiviral activity against Punta Toro virus Adames infected Syrian golden hamster assessed as mean viral titer per 0.1 g of liver at 30 mg/kg, […] measured on day 4 of viral infection; format: functional; settings: route oral
[10] = tested on: Pichinde virus; test: Antiviral activity against Pichinde virus An 4763 infected Syrian golden hamster assessed as mean serum ALT levels at 50 mg/kg, po twice daily for 7 days administered 72 hrs post viral-challenge measured on day 7 of viral infection measured on day 7 of viral infection; format: functional; how it was run: as §1
[11] = tested on: Punta Toro virus; test: Antiviral activity against Punta Toro virus Adames infected Syrian golden hamster assessed as mean viral titer per 0.1 mL of serum at 30 mg/kg, po twice daily administered 4 hrs before viral challenge measured on day 4 of viral infection; format: functional
How it was run: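 Hamsters received twice-daily oral gavage doses (0.4% CMC) after subcutaneous challenge with 50 PFU. Five per group were killed on day 3 or 4. Liver homogenate or serum was serially diluted onto triplicate LLC-MK2 wells, CPE was read at 6-8 days, and the 50% endpoint was taken. Range was 2.8-9.5 log10 CCID50/0.1 g or 0.1 ml, with undetectable assigned <2.8.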

[12] = tested on: Punta Toro virus; test: Antiviral activity against Punta Toro virus Adames infected Syrian golden hamster assessed as animals with detectable virus level in serum at 30 mg/kg, […] measured on day 4 of viral infection; format: functional; settings: route oral
[13] = tested on: Pichinde virus; test: Antiviral activity against Pichinde virus An 4763 infected Syrian golden hamster assessed as survival at 50 mg/kg, po twice daily for 7 days administered 72 hrs post viral-challenge; format: functional
How it was run: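 Groups of 15 hamsters (placebo 25-30) were challenged intraperitoneally (bilateral, 65 PFU) and dosed twice daily by oral gavage in 0.4% CMC for 5 to 7 days.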

[14] = tested on: Punta Toro virus; test: Antiviral activity against 50 PFU Punta Toro virus Adames infected C57BL/6 mouse assessed as mean viral titer per 0.1 mL of serum at 30 mg/kg, po twice daily administered 24 hrs post viral challenge measured on day 3 of viral infection; format: functional
How it was run: (§5)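 Mice were infected subcutaneously with PTV and dosed by oral gavage twice daily with drug in 0.4% CMC. Five per group (10 placebo) were sacrificed on day 3 or 4. Serially diluted liver homogenate or serum went into triplicate LLC-MK2 wells, and CPE 50% endpoints were read at 6–8 days. The range was 2.8–9.5 log10 CCID50/0.1 g or 0.1 ml, with undetectable samples set to 2.8 and saturated samples to 9.5.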

[15] = tested on: Punta Toro virus; test: Antiviral activity against 50 PFU Punta Toro virus Adames infected C57BL/6 mouse assessed as mean serum ALT levels at 30 mg/kg, po twice daily administered 24 hrs post viral challenge measured on day 3 of viral infection; format: functional
How it was run: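 Subcutaneous PTV infection was followed by oral gavage twice daily with drug suspended in 0.4% CMC. Serum was collected from 5 sacrificed mice per group (10 placebo) on day 3 or 4. ALT activity was measured by kinetic assay, and sham-infected mice set the baselines.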

[16] = tested on: Pichinde virus; test: Antiviral activity against Pichinde virus An 4763 infected Syrian golden hamster assessed as animals with detectable virus level in serum at 20 mg/kg, po twice daily for 7 days administered 24 hrs post viral-challenge measured on day 7 of viral infection; format: functional; how it was run: as §3
[17] = tested on: Punta Toro virus; test: Antiviral activity against 500 PFU Punta Toro virus Adames infected C57BL/6 mouse assessed as animals with detectable virus level in liver at 30 mg/kg, po twice daily administered 24 hrs post viral challenge measured on day 3 of viral infection; format: functional; how it was run: as §4
[18] = tested on: Punta Toro virus; test: Antiviral activity against 5000 PFU Punta Toro virus Adames infected C57BL/6 mouse assessed as mean viral titer per 0.1 mL of serum at 30 mg/kg, po twice daily administered 24 hrs post viral challenge measured on day 3 of viral infection; format: functional
How it was run: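 Mice were infected subcutaneously with PTV and dosed by oral gavage twice daily; 5 per group (10 placebo) were killed on day 3 or 4. Liver homogenate or serum was serially diluted onto triplicate LLC-MK2 monolayers, and CPE was read 6–8 days later. 50% endpoints gave log10 CCID50 per 0.1 g liver or 0.1 ml serum. Detection range was 2.8–9.5; undetectable samples were assigned <2.8.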

[19] = tested on: Punta Toro virus; test: Antiviral activity against 50 PFU Punta Toro virus Adames infected C57BL/6 mouse assessed as mean viral titer per 0.1 mL of serum at 10 mg/kg, po twice daily administered 24 hrs post viral challenge measured on day 3 of viral infection; format: functional; how it was run: as §5

## NC(=O)c1nc(F)cnc1O [FAVIPIRAVIR]
[1]
  Activity: 30 IU/L
[2]
  EC50: 115 µM
[3]
  Activity: 100%
[4]
  Activity: 5.8 days
[5]
  Activity: 100%
[6]
  Activity: 100%
[7]
  Activity: 40%
[8]
  EC50: 191 µM
[9]
  log10CCID50: <3.5
[10]
  Activity: 411 IU/L
[11]
  log10CCID50: <4.5
[12]
  Activity: 40%
[13]
  Efficacy: 60%
[14]
  log10CCID50: <4.4
[15]
  Activity: 199 IU/L
[16]
  Activity: 100%
[17]
  Activity: 60%
[18]
  log10CCID50: <3.3
[19]
  log10CCID50: 6.9

## NC(=O)c1ncn([C@@H]2O[C@H](CO)[C@@H](O)[C@H]2O)n1 [RIBAVIRIN]
[1]
  Activity: 30 IU/L
[2]
  EC50: 90 µM
[3]
  Activity: 100%
[4]
  Activity: 5.3 days
[5]
  Activity: 60%
[6]
  Activity: 100%
[7]
  Activity: 0%
[8]
  EC50: 172 µM
[9]
  log10CCID50: <2.8
[10]
  Activity: 15 IU/L
[11]
  log10CCID50: <2.8
[12]
  Activity: 0%
[13]
  Efficacy: 60%
[14]
  log10CCID50: 6.1
[15]
  Activity: 131 IU/L
[16]
  Activity: 80%
[17]
  Activity: 60%
[18]
  log10CCID50: <4.2
[19]
  log10CCID50: <4.9
